Data reported in ChEMBL document CHEMBL3091343, “Nicotinamide phosphoribosyltransferase inhibitors, design, preparation, and structure-activity relationship” (J Med Chem, 2013).

Tests used:
HCT-116 [1] = assay: Cytotoxicity against APO866-resistant human HCT116 cells assessed as growth inhibition after 72 hrs by WST-1 assay; assay type: functional, cell-based; details: HCT-116, 72 h
HCT-116 [2] = assay: Cytotoxicity against human HCT116 cells assessed as growth inhibition after 72 hrs by WST-1 assay; assay type: functional, cell-based; details: HCT-116, 72 h
[3] = Toxicity in ip dosed NMRI mouse assessed as blood cell count administered as bid for 5 days; assay type: organism-based; details: in vivo
[4] = Apparent volume of distribution in NMRI mouse at 50 mg/kg, iv; assay type: ADME, organism-based; set-up: dose 50 mg/kg, route intravenous; details: in vivo, read-out: Vz
Summary of the method: (§1)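 Mouse PK after a single i.v. dose. Plasma proteins were precipitated with acetonitrile containing internal standard (3:1 v/v). Samples were analysed by UPLC-MS/MS on a C18 column at 40°C with an acetonitrile–0.05% formic acid gradient, using positive electrospray MRM. Parameters were derived by non-compartmental analysis.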

MCF7 [5] = assay: Cytotoxicity against human MCF-7 cells assessed as growth inhibition after 72 hrs by WST-1 assay; assay type: functional, cell-based; details: MCF7, 72 h
[6] = Half life in NMRI mouse at 50 mg/kg, iv; assay type: ADME, organism-based; set-up: dose 50 mg/kg, route intravenous; details: in vivo; summary of the method: as §1
[7] = Tmax in NMRI mouse at 50 mg/kg, iv; assay type: ADME, organism-based; set-up: dose 50 mg/kg, route intravenous; details: in vivo; summary of the method: as §1
[8] = AUC in NMRI mouse at 50 mg/kg, iv; assay type: ADME, organism-based; set-up: dose 50 mg/kg, route intravenous; details: plasma; summary of the method: as §1
A2780 [9] = assay: Cytotoxicity against human A2780 cells assessed as growth inhibition after 72 hrs by WST-1 assay; assay type: functional, cell-based; details: A2780, 72 h
[10] = Clearance in NMRI mouse at 50 mg/kg, iv; assay type: ADME, organism-based; set-up: dose 50 mg/kg, route intravenous; details: in vivo; summary of the method: as §1
[11] = Toxicity in ip dosed NMRI mouse assessed as body weight loss administered as bid for 5 days; assay type: organism-based; details: in vivo
HCT-116 [12] = assay: Resistance factor, ratio of IC50 for APO866-resistant human HCT116 cells to IC50 for human HCT116 cells; assay type: functional
[13] = Cmax in NMRI mouse at 50 mg/kg, iv; assay type: ADME, organism-based; set-up: dose 50 mg/kg, route intravenous; details: in vivo; summary of the method: as §1
[14] = target: Nicotinamide phosphoribosyltransferase (Homo sapiens, UniProt P43490); assay: Inhibition of NAMPT in human HepG2 cells using [14C]-nicotinamide/PRPP as substrate assessed as formation of [14C]-nicotinamide mononucleotide after 1 hr by liquid scintillation counting analysis; assay type: cell-based
Chain of Nicotinamide phosphoribosyltransferase (P43490 whole entry): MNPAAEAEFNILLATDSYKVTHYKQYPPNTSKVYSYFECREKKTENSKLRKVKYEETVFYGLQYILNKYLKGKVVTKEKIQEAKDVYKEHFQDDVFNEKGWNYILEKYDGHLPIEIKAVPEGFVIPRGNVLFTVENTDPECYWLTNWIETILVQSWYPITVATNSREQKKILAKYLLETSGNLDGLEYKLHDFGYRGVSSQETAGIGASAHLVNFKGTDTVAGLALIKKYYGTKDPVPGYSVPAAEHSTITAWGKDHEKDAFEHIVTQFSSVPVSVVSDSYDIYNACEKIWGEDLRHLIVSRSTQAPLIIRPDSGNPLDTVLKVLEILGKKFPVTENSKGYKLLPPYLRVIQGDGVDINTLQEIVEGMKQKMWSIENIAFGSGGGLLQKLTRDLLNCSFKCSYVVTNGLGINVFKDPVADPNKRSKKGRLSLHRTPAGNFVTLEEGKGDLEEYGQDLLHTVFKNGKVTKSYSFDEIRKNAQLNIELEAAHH

Plasma = assay: Metabolic stability in mouse plasma assessed as compound hydrolysis; assay type: ADME, cell-free
A2780 [15] = assay: Antitumor activity against human A2780 cells xenografted in NMRI/nude mouse assessed as tumor growth inhibition at 15 mg/kg, ip bid administered for 5 days measured at day 14 relative to vehicle-treated control; assay type: functional; details: route intraperitoneal
[16] = Apparent volume of distribution in NMRI mouse at 20 mg/kg, iv; assay type: ADME, organism-based; set-up: dose 20 mg/kg, route intravenous; details: in vivo, read-out: Vz; summary of the method: as §1
A2780 [17] = assay: cells; details: Homo sapiens
[18] = Clearance in NMRI mouse at 20 mg/kg, iv; assay type: ADME, organism-based; set-up: dose 20 mg/kg, route intravenous; details: in vivo; summary of the method: as §1
[19] = Tmax in NMRI mouse at 20 mg/kg, iv; assay type: ADME, organism-based; set-up: dose 20 mg/kg, route intravenous; details: in vivo; summary of the method: as §1
SK-OV-3 = assay: Cytotoxicity against human SKOV3 cells by clonogenic assay; assay type: functional, cell-based
MCF7 [20] = assay: cells; details: Homo sapiens
[21] = Cmax in NMRI mouse at 20 mg/kg, iv; assay type: ADME, organism-based; set-up: dose 20 mg/kg, route intravenous; details: in vivo; summary of the method: as §1
[22] = AUC in NMRI mouse at 20 mg/kg, iv; assay type: ADME, organism-based; set-up: dose 20 mg/kg, route intravenous; details: plasma; summary of the method: as §1
[23] = Half life in NMRI mouse at 20 mg/kg, iv; assay type: ADME, organism-based; set-up: dose 20 mg/kg, route intravenous; details: in vivo; summary of the method: as §1
[24] = Cytotoxicity against human NYH cells by clonogenic assay; assay type: functional, cell-based
A-431 = assay: Cytotoxicity against human A431 cells by clonogenic assay; assay type: functional, cell-based
PC-3 = assay: Cytotoxicity against human PC3 cells by clonogenic assay; assay type: functional, cell-based
Mus musculus [25] = assay: Toxicity in human A2780 cells xenografted NMRI/nude mouse containing small tumors assessed as effect on body weight at 15 mg/kg, ip bid administered for 5 days measured at day 14 relative to vehicle-treated control; assay type: organism-based; set-up: dose 15 mg/kg, route intraperitoneal; details: in vivo, 120 h
Mus musculus [26] = assay: Toxicity in human A2780 cells xenografted NMRI/nude mouse containing small tumors assessed as effect on body weight at 0.63 to 2.5 mg/kg, ip bid administered for 5 days measured at day 14 relative to vehicle-treated control; assay type: organism-based; set-up: dose 0.63-2.5 mg/kg, route intraperitoneal; details: in vivo, 120 h
Mus musculus [27] = assay: Toxicity in human A2780 cells xenografted NMRI/nude mouse containing large tumors assessed as effect on body weight at 5 to 10 mg/kg, ip bid administered for 10 days measured during compound administration; details: in vivo, 240 h
Mus musculus [28] = assay: Toxicity in human A2780 cells xenografted NMRI/nude mouse containing large tumors assessed as effect on body weight at 3 mg/kg, ip bid administered for 10 days; details: in vivo

For `O=C(NCCCCCCS(=O)(=O)N(OCCN1CCOCC1)C1CCCCC1)Nc1ccncc1`, the IC50 (HCT-116 [1]) was > 5000 nM, the IC50 (HCT-116 [2]) was 5.3 nM and the MTD at 120 h [3] was < 10 mg/kg. It also gave a Vd [4] of 4.6 L/kg, an IC50 (MCF7 [5]) of 0.05 nM and a half-life [6] of 27 min. It also gave a Tmax [7] of 4.8 min, an AUC [8] of 7020 ng·h/mL and an IC50 (A2780 [9]) of 0.25 nM. For the same molecule, the clearance [10] was 118 mL/min/kg, the MTD at 120 h [11] was < 10 mg/kg and the “Ratio IC50” value (HCT-116 [12]) was 128. For the same molecule, the Cmax [13] was 14800 ng/mL and the IC50 [14] was 49 nM.

`O=S(=O)(CCCCCCNC(=S)Nc1ccncc1)N(OCCN1CCOCC1)C1CCCC1` showed an IC50 (MCF7 [5]) of 0.31 nM and an IC50 (A2780 [9]) of 0.16 nM.

With `N#C/N=C(\NCCCCC[C@@H](Cc1ccccc1)C(=O)NOC1CCCCC1)Nc1ccncc1` the Stability (Plasma) was “Unstable”, the IC50 (MCF7 [5]) was 5.3 nM and the IC50 (A2780 [9]) was 0.32 nM.

In the case of `O=C(NCCCCCS(=O)(=O)N(OCCN1CCOCC1)C1CCC1)NCc1cccnc1`, the IC50 (MCF7 [5]) is reported as 49 nM and the IC50 (A2780 [9]) is reported as 13 nM.

With `O=C1C(=O)C(Nc2ccncc2)C1NCCCCCS(=O)(=O)N(OCCN1CCOCC1)C1CCCC1` (stereo not drawn) the IC50 (MCF7 [5]) was 46.3 nM and the IC50 (A2780 [9]) was 0.38 nM.

Molecule `N#C/N=C(\NCCCCCCC(=O)N(OCCN1CCOCC1)C1CCCCC1)Nc1ccncc1` has an IC50 (MCF7 [5]) of 0.42 nM, an IC50 (A2780 [9]) of 0.1 nM and an IC50 [14] of 0.2 nM.

Work on `N#C/N=C(\NCCCCCC(=O)N(Cc1ccccc1)OCCN1CCOCC1)Nc1ccncc1` yielded an IC50 (MCF7 [5]) of 0.021 nM and an IC50 (A2780 [9]) of 0.081 nM.

Work on `O=C(CCCCCCNc1c(Nc2ccncc2)c(=O)c1=O)N(OCCN1CCOCC1)C1CCCCC1` yielded an IC50 (A2780 [9]) of 0.03 nM.

For `O=C(/C=C/c1cccnc1)NCCCCC1CCN(C(=O)c2ccccc2)CC1` [DAPORINAD], the T/C (A2780 [15]) was 52%, the Vd [16] was 0.998 L/kg and the IC50 (A2780 [17]) was 5.7 nM. The IC50 (HCT-116 [1]) was 946 nM, the IC50 (HCT-116 [2]) was 10.9 nM and the MTD at 120 h [3] was < 10 mg/kg. The clearance [18] was 27 mL/min/kg, the Tmax [19] was 15 min and the IC50 (SK-OV-3) was 211 nM. It also gave an IC50 (MCF7 [5]) of 7.4 nM, an IC50 (A2780 [9]) of 1.6 nM and an IC50 (MCF7 [20]) of 8.4 nM. The Cmax [21] was 14600 ng/mL, the MTD at 120 h [11] was < 10 mg/kg and the AUC [22] was 12300 ng·h/mL. The half-life [23] was 24 min, the IC50 [24] was 1.5 nM and the IC50 (A-431) was 6.1 nM. The IC50 (PC-3) was 3.8 nM and the Activity (Mus musculus [25]) was “Non-toxic”.

Work on `N#CNC(=Nc1ccncc1)NCCCCCCS(=O)(=O)NOCC1CCCCC1` yielded an IC50 (MCF7 [5]) of 3.4 nM, an IC50 (A2780 [9]) of 0.16 nM and an IC50 [14] of 2.4 nM.

`N#C/N=C(\NCCCCCCC(=O)N(Cc1ccccc1)OC1CCCCC1)Nc1ccncc1` gave an IC50 (MCF7 [5]) of 1 nM, an IC50 (A2780 [9]) of 0.055 nM and an IC50 [14] of 38.5 nM.

Work on `O=C(NCCCCCS(=O)(=O)N(OCCN1CCOCC1)C1CCCCC1)NCc1cccnc1` yielded an IC50 (MCF7 [5]) of 6.5 nM and an IC50 (A2780 [9]) of 4.6 nM.

For `N#CNC(=Nc1ccncc1)NCCCCCCS(=O)(=O)N(OCCN1CCOCC1)C1CCCCC1`, the MTD at 120 h [3] was < 10 mg/kg, the Vd [4] was 1.28 L/kg and the Activity (Mus musculus [26]) was “Non-toxic”. For the same molecule, the half-life [6] was 10.8 min, the Tmax [7] was 4.8 min and the AUC [8] was 10200 ng·h/mL. For the same molecule, the Activity (Mus musculus [27]) was “Toxic”, the clearance [10] was 81.8 mL/min/kg and the MTD at 120 h [11] was < 10 mg/kg. For the same molecule, the Activity (Mus musculus [28]) was “Non-toxic”, the Cmax [13] was 14100 ng/mL and the IC50 [14] was 0.3 nM.

Work on `O=C(NCCCCCCCS(=O)(=O)N(OCCN1CCOCC1)C1CCCCC1)NCc1cccnc1` yielded an IC50 (MCF7 [5]) of 3.6 nM and an IC50 (A2780 [9]) of 0.31 nM.

Work on `N#C/N=C(\NCCCCCCS(=O)(=O)N(CCCN1CCOCC1)C1CCCCC1)Nc1ccncc1` yielded an IC50 (MCF7 [5]) of 0.11 nM, an IC50 (A2780 [9]) of 0.16 nM and an IC50 [14] of 2.4 nM.

With `O=C1C(=O)C(Nc2ccncc2)C1NCCCCCCS(=O)(=O)N(OCCN1CCOCC1)C1CCC1` (stereo not drawn) the IC50 (MCF7 [5]) was 29.1 nM and the IC50 (A2780 [9]) was 0.2 nM.

Molecule `N#C/N=C(\NCCCCCS(=O)(=O)N(OCCN1CCOCC1)C1CCCC1)Nc1ccncc1` has an IC50 (MCF7 [5]) of 0.041 nM and an IC50 (A2780 [9]) of 0.022 nM.

With `N#C/N=C(\NCCCCCCCS(=O)(=O)N(OCCN1CCOCC1)C1CCCCC1)Nc1ccncc1` the IC50 (MCF7 [5]) was 0.29 nM and the IC50 (A2780 [9]) was 0.089 nM.

`O=C1C(=O)C(Nc2ccncc2)C1NCCCCCCC(=O)N(Cc1ccccc1)OCCN1CCOCC1` (stereo not drawn) showed an IC50 (MCF7 [5]) of 12.3 nM and an IC50 (A2780 [9]) of 0.29 nM.

`O=C1C(=O)C(Nc2ccncc2)C1NCCCCCC(=O)N(Cc1ccccc1)OCCN1CCOCC1` (stereo not drawn) gave an IC50 (MCF7 [5]) of 23 nM and an IC50 (A2780 [9]) of 0.68 nM.

`O=C(NCCCCCCS(=O)(=O)N(OCCN1CCOCC1)C1CCCC1)NCc1cccnc1` showed an IC50 (MCF7 [5]) of 5.8 nM and an IC50 (A2780 [9]) of 0.58 nM.

In the case of `O=C(NCCCCCCS(=O)(=O)N(CCN1CCOCC1)CC1CCCCC1)NCc1cccnc1`, the IC50 (MCF7 [5]) is reported as 0.93 nM, the IC50 (A2780 [9]) is reported as 0.17 nM and the IC50 [14] is reported as 11.8 nM.

In the case of `O=C1C(=O)C(Nc2ccncc2)C1NCCCCCCS(=O)(=O)N(OCCN1CCOCC1)C1CCCC1` (stereo not drawn), the IC50 (MCF7 [5]) is reported as 13.7 nM and the IC50 (A2780 [9]) is reported as 0.59 nM.

`N#C/N=C(\NCCCCCCS(=O)(=O)N(OCCN1CCOCC1)C1CCCCC1)Nc1cccnc1` gave an IC50 (MCF7 [5]) of 2.9 nM and an IC50 (A2780 [9]) of 0.51 nM.
